Experiments:
Assay type in all cases: functional, Salmonella enterica subsp. enterica serovar Typhimurium
Salmonella typhimurium [1] = test: Antimicrobial activity against Salmonella enterica serovar Typhimurium CS9 acrAB::Kan with GyrA S83F, D87N, ParC S80I mutation
Outline: (§1)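 MICs measured by broth microdilution on the Sensititre automated system and interpreted by CLSI broth microdilution standards. Ciprofloxacin was also tested by agar dilution, widening the range to 0.0075–128 μg/ml. Quality control strains were E. coli ATCC 25922 and 35218, E. faecalis ATCC 29212, S. aureus ATCC 29213 and P. aeruginosa ATCC 27853.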

Salmonella typhimurium [2] = test: Antimicrobial activity against Salmonella enterica serovar Typhimurium CHS14 tolC::Kan with GyrA D87G mutant; outline: as §1
Salmonella typhimurium [3] = test: Antimicrobial activity against Salmonella enterica serovar Typhimurium CS9 with GyrA S83F, D87N, ParC S80I mutation; outline: as §1
Salmonella typhimurium [4] = test: Antimicrobial activity against Salmonella enterica serovar Typhimurium S21-4 tolC::Kan with GyrA S83F, ParC S80I mutation; outline: as §1
Salmonella typhimurium [5] = test: Antimicrobial activity against Salmonella enterica serovar Typhimurium S21-4 with GyrA S83F, ParC S80I mutation; outline: as §1
Salmonella typhimurium [6] = test: Antimicrobial activity against Salmonella enterica serovar Typhimurium S21-1 gyrA+; outline: as §1
Salmonella typhimurium [7] = test: Antimicrobial activity against Salmonella enterica serovar Typhimurium CS1 tolC::Kan with GyrA S83F, D87N, ParC S80I mutation; outline: as §1
Salmonella typhimurium [8] = test: Antimicrobial activity against Salmonella enterica serovar Typhimurium S21-2 with GyrA S83F, ParC S80I mutation; outline: as §1
Salmonella typhimurium [9] = test: Antimicrobial activity against Salmonella enterica serovar Typhimurium CS3 gyrA+ with GyrA S83F, D87N, ParC S80I mutation; outline: as §1
Salmonella typhimurium [10] = test: Antimicrobial activity against Salmonella enterica serovar Typhimurium S21-1 GyrA S83F mutant; outline: as §1
Salmonella typhimurium [11] = test: Antimicrobial activity against Salmonella enterica serovar Typhimurium CHS18 gyrA+ with GyrA S38F mutation; outline: as §1
Salmonella typhimurium [12] = test: Antimicrobial activity against Salmonella enterica serovar Typhimurium CS9 gyrA+ with GyrA S83F, D87N, ParC S80I mutation; outline: as §1
Salmonella typhimurium [13] = test: Antimicrobial activity against Salmonella enterica serovar Typhimurium S21-2 gyrA+ with ParC S80I mutation; outline: as §1
Salmonella typhimurium [14] = test: Antimicrobial activity against Salmonella enterica serovar Typhimurium CHS38 acrAB::Kan with GyrA D87G mutation; outline: as §1
Salmonella typhimurium [15] = test: Antimicrobial activity against Salmonella enterica serovar Typhimurium CS1 gyrA+ with GyrA S83F, D87N, ParC S80I mutation; outline: as §1
Salmonella typhimurium [16] = test: Antimicrobial activity against Salmonella enterica serovar Typhimurium CHS38 tolC::Kan with GyrA D87G mutation; outline: as §1
Salmonella typhimurium [17] = test: Antimicrobial activity against Salmonella enterica serovar Typhimurium S21-3 tolC::Kan with GyrA S83F, ParC S80I mutation; outline: as §1
Salmonella typhimurium [18] = test: Antimicrobial activity against Salmonella enterica serovar Typhimurium S21; outline: as §1
Salmonella typhimurium [19] = test: Antimicrobial activity against Salmonella enterica serovar Typhimurium S21-3 gyrA+ with ParC S80I mutation; outline: as §1
Salmonella typhimurium [20] = test: Antimicrobial activity against Salmonella enterica serovar Typhimurium CS1 acrAB::Kan with GyrA S83F, D87N, ParC S80I mutation; outline: as §1
Salmonella typhimurium [21] = test: Antimicrobial activity against Salmonella enterica serovar Typhimurium S21-2 acrAB::Kan with GyrA S83F, ParC S80I mutation; outline: as §1
Salmonella typhimurium [22] = test: Antimicrobial activity against Salmonella enterica serovar Typhimurium S21-3 with GyrA S83F, ParC S80I mutation; outline: as §1
Salmonella typhimurium [23] = test: Antimicrobial activity against Salmonella enterica serovar Typhimurium CS9 tolC::Kan with GyrA S83F, D87N, ParC S80I mutation; outline: as §1
Salmonella typhimurium [24] = test: Antimicrobial activity against Salmonella enterica serovar Typhimurium GyrA S21-1 acrAB::Kan with GyrA S83F mutation; outline: as §1
Salmonella typhimurium [25] = test: Antimicrobial activity against Salmonella enterica serovar Typhimurium CS3 acrAB::Kan with GyrA S83F, D87N, ParC S80I mutation; outline: as §1
Salmonella typhimurium [26] = test: Antimicrobial activity against Salmonella enterica serovar Typhimurium CHS18 tolC::Kan with GyrA S38F mutation; outline: as §1
Salmonella typhimurium [27] = test: Antimicrobial activity against Salmonella enterica serovar Typhimurium S21-4 gyrA+ with ParC S80I mutation; outline: as §1
Salmonella typhimurium [28] = test: Antimicrobial activity against Salmonella enterica serovar Typhimurium S21 tolC::Kan
Outline: (§2)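 MICs by automated broth microdilution panels, interpreted to CLSI broth microdilution standards. Ciprofloxacin additionally tested by agar dilution across 0.0075 to 128 μg/ml. Quality control strains: E. coli ATCC 25922 and 35218, Enterococcus faecalis ATCC 29212, S. aureus ATCC 29213, P. aeruginosa ATCC 27853. Test strains are kanamycin-marked deletion mutants of ground-beef isolate S21.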

Salmonella typhimurium [29] = test: Antimicrobial activity against Salmonella enterica serovar Typhimurium CHS18 acrAB::Kan with GyrA S38F mutation; outline: as §1
Salmonella typhimurium [30] = test: Antimicrobial activity against Salmonella enterica serovar Typhimurium S21-1 tolC::Kan with GyrA S83F mutation; outline: as §1
Salmonella typhimurium [31] = test: Antimicrobial activity against Salmonella enterica serovar Typhimurium CHS18 with GyrA S38F mutation; outline: as §1
Salmonella typhimurium [32] = test: Antimicrobial activity against Salmonella enterica serovar Typhimurium CHS14 acrAB::Kan with GyrA D87G mutation; outline: as §1
Salmonella typhimurium [33] = test: Antimicrobial activity against Salmonella enterica serovar Typhimurium S21-3 acrAB::Kan with GyrA S83F, ParC S80I mutation; outline: as §1
Salmonella typhimurium [34] = test: Antimicrobial activity against Salmonella enterica serovar Typhimurium CS3 with GyrA S83F, D87N, ParC S80I mutation; outline: as §1
Salmonella typhimurium [35] = test: Antimicrobial activity against Salmonella enterica serovar Typhimurium CHS38 gyrA+ with GyrA D87G mutation; outline: as §1
Salmonella typhimurium [36] = test: Antimicrobial activity against Salmonella enterica serovar Typhimurium CHS14 with GyrA D87G mutation; outline: as §1
Salmonella typhimurium [37] = test: Antimicrobial activity against Salmonella enterica serovar Typhimurium CHS14 gyrA+ with GyrA D87G mutation; outline: as §1
Salmonella typhimurium [38] = test: Antimicrobial activity against Salmonella enterica serovar Typhimurium CS3 tolC::Kan with GyrA S83F, D87N, parC S80I mutation; outline: as §1
Salmonella typhimurium [39] = test: Antimicrobial activity against Salmonella enterica serovar Typhimurium CS1 with GyrA S83F, D87N, ParC S80I mutation; outline: as §1
Salmonella typhimurium [40] = test: Antimicrobial activity against Salmonella enterica serovar Typhimurium S21-4 acrAB::Kan with GyrA S83F, ParC S80I mutation; outline: as §1
Salmonella typhimurium [41] = test: Antimicrobial activity against Salmonella enterica serovar Typhimurium CHS38 with GyrA D87G mutation; outline: as §1
Salmonella typhimurium [42] = test: Antimicrobial activity against Salmonella enterica serovar Typhimurium S21-2 tolC::Kan with GyrA S83F, ParC S80I mutation; outline: as §1
Salmonella typhimurium [43] = test: Antimicrobial activity against Salmonella enterica serovar Typhimurium S21 gyrA+; outline: as §1
Salmonella typhimurium [44] = test: Antimicrobial activity against Salmonella enterica serovar Typhimurium S21 acrAB::Kan; outline: as §2

Measured: MIC

C[C@@H]1CN(c2c(F)c(F)c3c(=O)c(C(=O)O)cn(C4CC4)c3c2F)C[C@H](C)N1 [ORBIFLOXACIN]
< 0.15 mg/L: Salmonella typhimurium [35]
2 mg/L: Salmonella typhimurium [10] | Salmonella typhimurium [13] | Salmonella typhimurium [19]
0.5 mg/L: Salmonella typhimurium [17] | Salmonella typhimurium [29] | Salmonella typhimurium [33] | Salmonella typhimurium [41]
16 mg/L: Salmonella typhimurium [5] | Salmonella typhimurium [8] | Salmonella typhimurium [22]
0.25 mg/L: Salmonella typhimurium [9] | Salmonella typhimurium [12] | Salmonella typhimurium [15] | Salmonella typhimurium [21] | Salmonella typhimurium [42]
< 0.015 mg/L: Salmonella typhimurium [16] | Salmonella typhimurium [28] | Salmonella typhimurium [44]
4 mg/L: Salmonella typhimurium [1] | Salmonella typhimurium [7] | Salmonella typhimurium [20] | Salmonella typhimurium [23] | Salmonella typhimurium [25] | Salmonella typhimurium [38]
0.06 mg/L: Salmonella typhimurium [14] | Salmonella typhimurium [26]
> 16 mg/L: Salmonella typhimurium [3] | Salmonella typhimurium [34] | Salmonella typhimurium [39]
0.03 mg/L: Salmonella typhimurium [2] | Salmonella typhimurium [32]
0.12 mg/L: Salmonella typhimurium [4] | Salmonella typhimurium [6] | Salmonella typhimurium [11] | Salmonella typhimurium [18] | Salmonella typhimurium [24] | Salmonella typhimurium [30] | Salmonella typhimurium [37] | Salmonella typhimurium [40] | Salmonella typhimurium [43]
1 mg/L: Salmonella typhimurium [31] | Salmonella typhimurium [36]
8 mg/L: Salmonella typhimurium [27]

Source: ChEMBL document CHEMBL1142136, “Contribution of target gene mutations and efflux to decreased susceptibility of Salmonella enterica serovar typhimurium to fluoroquinolones and other antimicrobials” (2007)
